Source: PubChem (several laboratories)
HIV Rev-RRE inh: inhibitors of HIV-1 Rev-RRE RNA interaction | P05866 | Rev peptide-RRE RNA binding, FRET | inhibition, % at 8 µM | 97,000 compounds, 0.79% hits;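 active = inhibition above the screen-wide mean plus 3 SD, cut at about 35% in these data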;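 note: 0% = median DMSO wells and 100% = median Neomycin B control wells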
Target sequence (P05866 whole entry, looked up): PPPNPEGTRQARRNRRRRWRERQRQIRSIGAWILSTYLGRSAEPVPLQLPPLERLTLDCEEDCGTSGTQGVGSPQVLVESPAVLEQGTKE
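assay system = Cy5-tagged RRE RNA duplex with fluorescein-tagged Rev peptide | incubation = 5 + 15 min at 25 °C | also added = labelled Rev peptide | measure = % inhibition of FRET ratio versus controls | benchmarks = DMSO wells as 0% and neomycin B wells as 100% inhibition | measured by = FRET fluorescence readout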
PLK1 inh: PLK1 (human) kinase inhibition. P53350. recombinant PLK1 kinase, TR-FRET peptide phosphorylation. inhibition, % at 10 µM. 97,000 compounds, 0.53% hits. AID 619;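 active = inhibition of 50% or more in the single-concentration screen; inactive = inhibition below 50%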;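 note: 0% = DMSO max control and 100% = H-89 dihydrochloride min control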
PTPN22 act: increases human PTPN22 phosphatase activity | AID 697 | recombinant LYP, DiFMUP fluorescence; 0 = plate median, 100 = signal doubled | activation, % at 2 µM | 96,000 compounds, 0.11% hits | Q9Y2R2;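 active = activation at 2 µM above a set limit, the mean plus 5 SD, cut at about 37% in these data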
Plk1 PBD FP: Plk1 (human) PBD binding inhibition | P53350 | Plk1 PBD phosphopeptide binding, fluorescence polarization | inhibition, %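 (tested at about 20 µM)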 | 97,000 compounds, 0.13% hits | AID 693; in the data active = inhibition above about 34%, passing the limit was not always enough
EphB4 antag: antagonists of human EphB4-ephrin-B2 interaction | 97,000 compounds, 0.15% hits | inhibition, % at 7 µM | P54760 | EphB4 LBD / TNYL-RAW-Alexa532 peptide, fluorescence polarization | AID 720;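 active = inhibition above the screen-wide mean inhibition plus 3 SD, cut at about 15% in these data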;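 note: 0% = DMSO wells and 100% = excess unlabeled TNYL-RAW peptide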
PTPN22 inh 2: blocks human PTPN22 phosphatase activity; Q9Y2R2; recombinant LYP catalytic domain, DiFMUP fluorescence; inhibition, % at 2 µM; 96,000 compounds, 0.21% hits;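 active = inhibition at 2 µM at or above a set limit, the screen mean plus 3 SD, cut at about 24% in these data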;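 note: 0% = DMSO with enzyme and 100% = enzyme fully blocked by orthovanadate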
* hit, by the source's call; [ ] = remark or other dose. This is a sample that favours compounds with a hit; in the whole collection about 1.8% have one here.

Screening Cc1ccccc1C(=O)NNC(=S)NC(=O)c1ccc(Cl)cc1Cl returned HIV Rev-RRE inh 3, PLK1 inh -6, PTPN22 act -6, Plk1 PBD FP 13, EphB4 antag 8 and PTPN22 inh 2 2.
`NC(=O)C[n+]1cccc2ccccc21` gave HIV Rev-RRE inh 37*, PLK1 inh -13, PTPN22 act 12, Plk1 PBD FP 0, EphB4 antag 0 and PTPN22 inh 2 -6.
For CCOc1ccc(N(CC(=O)Nc2ccc(OC)cc2)S(=O)(=O)c2c(C)noc2C)cc1 the results were HIV Rev-RRE inh 1, PLK1 inh -1, PTPN22 act 2, Plk1 PBD FP -8, EphB4 antag -6 and PTPN22 inh 2 -4.
COc1ccc(N=Cc2sc3ccccc3c2Cl)cc1 was read as HIV Rev-RRE inh 16, PLK1 inh -15, PTPN22 act 6, Plk1 PBD FP 11, EphB4 antag 2 and PTPN22 inh 2 -3.
`COc1ccccc1-n1cnc2cc(NCc3ccccn3)ccc21` gave HIV Rev-RRE inh 4, PLK1 inh -12, PTPN22 act -14, Plk1 PBD FP -15, EphB4 antag 3 and PTPN22 inh 2 16.
For O=C(OCc1cccc2ccccc12)c1ccc2c(=O)[nH]c(CN3CCOCC3)nc2c1 the results were HIV Rev-RRE inh 3, PLK1 inh -12, PTPN22 act -13, Plk1 PBD FP -1, EphB4 antag -4 and PTPN22 inh 2 13.
Screening Cc1cc(NC(=O)CCC(=O)N(c2ccccc2)C(C(=O)NCC2CCCO2)c2cccnc2)no1 (stereo not drawn) returned HIV Rev-RRE inh -4, PLK1 inh -12, PTPN22 act 4, Plk1 PBD FP -25, EphB4 antag -5 and PTPN22 inh 2 -4.
O=C(O)CCC(=O)c1ccc2c(c1)OCCO2 was read as HIV Rev-RRE inh 6, PLK1 inh 66*, Plk1 PBD FP -33 and EphB4 antag -1.
Screening O=C1NC(=S)N/C1=C/c1cc([N+](=O)[O-])ccc1O returned HIV Rev-RRE inh 111*[fluorescence artefact?], PLK1 inh -5, PTPN22 act -2, Plk1 PBD FP -35, EphB4 antag -1 and PTPN22 inh 2 2.
For CCCCNC(=O)CS(=O)Cc1nc(-c2cccc(C)c2)oc1C (stereo not drawn) the results were HIV Rev-RRE inh -2, PLK1 inh -5, PTPN22 act -3, Plk1 PBD FP -16, EphB4 antag -7 and PTPN22 inh 2 2.
Cc1c(NC(=O)C2C3C=CC(C3)C2C(=O)O)c(=O)n(-c2ccccc2)n1C (stereo not drawn) was read as HIV Rev-RRE inh 10, PLK1 inh -10, PTPN22 act 13, Plk1 PBD FP -2, EphB4 antag -3 and PTPN22 inh 2 -14.
For CC1C/C(=N/O)C(C)CN1 (stereo not drawn) the results were HIV Rev-RRE inh 12, PLK1 inh 53*, PTPN22 act 4, Plk1 PBD FP -2, EphB4 antag 2 and PTPN22 inh 2 -1.
`O=c1c(/C=C(\O)c2ccccc2)nc2ccccc2n1-c1ccccc1` gave HIV Rev-RRE inh 98*[fluorescence artefact?], PLK1 inh -14, PTPN22 act -6, Plk1 PBD FP 3, EphB4 antag -4 and PTPN22 inh 2 8.
For CC(CC(=O)Nc1nncs1)c1ccccc1 (stereo not drawn) the results were HIV Rev-RRE inh 5, PLK1 inh -6, PTPN22 act 0, Plk1 PBD FP 0, EphB4 antag 0 and PTPN22 inh 2 -1.
For COC(=O)c1ccc(OCC2c3cc(OC)c(OC)cc3CCN2C(=O)c2ccco2)cc1 (stereo not drawn) the results were HIV Rev-RRE inh 4, PLK1 inh 3, PTPN22 act 0, Plk1 PBD FP 3, EphB4 antag 0 and PTPN22 inh 2 -1.
For CCOc1ccccc1C1C(C#N)=C(N)SC(N)=C1C#N the results were HIV Rev-RRE inh 37*, PLK1 inh -3, PTPN22 act -3, Plk1 PBD FP -33, EphB4 antag 2 and PTPN22 inh 2 2.
For O=C(N/N=C/c1ccc(-c2cccc(C(F)(F)F)c2)o1)c1ccccc1Br the results were HIV Rev-RRE inh 60*, PLK1 inh -4, PTPN22 act 8, Plk1 PBD FP -19, EphB4 antag -8 and PTPN22 inh 2 -5.
Screening Cc1oc(-c2ccc(Cl)cc2)nc1CS(=O)CC(=O)NCCCN(C)C1CCCCC1 (stereo not drawn) returned HIV Rev-RRE inh 4, PLK1 inh 4, PTPN22 act -3, Plk1 PBD FP 4, EphB4 antag -1 and PTPN22 inh 2 7.
Screening CC1=CC(C#N)(C#N)C(C#N)(C#N)C(c2ccccc2)N1 (stereo not drawn) returned HIV Rev-RRE inh 52*, PLK1 inh -5, PTPN22 act -2, Plk1 PBD FP 6, EphB4 antag 5 and PTPN22 inh 2 4.
Screening CC(=O)Nc1cccc(NC(=O)CCn2cnc3cc(C)c(C)cc32)c1 returned HIV Rev-RRE inh 2, PLK1 inh -8, PTPN22 act -25, Plk1 PBD FP -11, EphB4 antag -6 and PTPN22 inh 2 25*.
For COc1ccc(CCNC(=O)c2cc3ccccn3n2)c(OC)c1OC the results were HIV Rev-RRE inh 7, PLK1 inh 3, PTPN22 act 1, Plk1 PBD FP -33, EphB4 antag 1 and PTPN22 inh 2 -4.
`O=c1c(O)c(-c2cccs2)oc2ccc(Cl)cc12` gave HIV Rev-RRE inh 102*[fluorescence artefact?], PLK1 inh -21, PTPN22 act -1, Plk1 PBD FP -210, EphB4 antag 5 and PTPN22 inh 2 0.
Screening CC1CC(N(C(=O)c2ccccc2Cl)c2ccccc2)c2ccccc2N1 (stereo not drawn) returned HIV Rev-RRE inh 0, PLK1 inh 7, PTPN22 act -9, Plk1 PBD FP -1, EphB4 antag -8 and PTPN22 inh 2 14.
N#Cc1c(SCc2cccc(Cl)c2)sc(C(=O)c2ccccc2)c1N was read as HIV Rev-RRE inh 9, PLK1 inh -6, PTPN22 act -3, Plk1 PBD FP 8, EphB4 antag -6 and PTPN22 inh 2 4.
`CC1=Nc2ccccc2/C1=C/c1sc(=N)n(-c2nccs2)c1O` gave HIV Rev-RRE inh 62*, PLK1 inh -43, PTPN22 act -10, Plk1 PBD FP -37, EphB4 antag 3 and PTPN22 inh 2 7.
COC(=O)c1c(NC(=O)CSc2n[nH]c(N)n2)sc(C)c1C was read as HIV Rev-RRE inh 3, PLK1 inh -7, PTPN22 act 0, Plk1 PBD FP 16, EphB4 antag -5 and PTPN22 inh 2 0.
For O=c1c(O)c(-c2cccs2)oc2ccccc12 the results were HIV Rev-RRE inh 42*, PLK1 inh -9, PTPN22 act 6, Plk1 PBD FP -135, EphB4 antag -7 and PTPN22 inh 2 -4.
O=C(O)c1ccc(-n2nnnc2SCc2ccccc2F)cc1 was read as HIV Rev-RRE inh 6, PLK1 inh 59*, Plk1 PBD FP 29 and EphB4 antag -1.
